Assay results: paper PMC9979266 (Acta Pharmaceutica Sinica. B, 2022)

Tests used:
NIH3T3 cells = experiment: MTT cell cytotoxicity assay, NIH3T3; type: cell-based, murine; conditions: 10–160 μmol/L, 24 h, n = 3
[1] = system: TGF-β1-induced A549 cells; experiment: Marker expression; type: cell-based, human; conditions: n = 3; for miR-23b-5p expression after inhibitor treatment: 10 μmol/L pretreatment, qPCR
Summary of the method: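 A549 in RPMI 1640 + 10% FBS, plated 24 h, serum-starved overnight. Three pathway inhibitors at 10 μmol/L added 30 min before TGF-β1 (5 ng/mL) plus test peptide. Harvest: RNA/protein at 48 h, phosphoproteins at 1 h. Western: 30 μg protein, 10% SDS-PAGE, ECL, GAPDH-normalised. qPCR: 2−ΔΔCt with GAPDH (mRNA) or U6 (miRNA) reference. At least three independent replicates, mean ± SD.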

Row | Compound | Cytotoxicity against NIH3T3 cells (NIH3T3 cells) | miR-23b-5p expression after inhibitor treatment [1] | AQP5 expression after inhibitor pretreatment ([1]; 10 μmol/L, 30 min pretreatment, Western blot)
1 | DHANPQIR-NH2 [DR3dA] | no toxicity | – | –
2 | DHAAPQIR-NH2 [DR3d4dA] | no toxicity | – | –
3 | DHNAPQIR-NH2 [DR4dA] | no toxicity | – | –
4 | COc1cccc(-c2cc(=O)c3ccccc3o2)c1N [PD98059] | – | reduced | elevated
5 | C[S+]([O-])c1ccc(-c2nc(-c3ccncc3)c(-c3ccc(F)cc3)[nH]2)cc1 (stereo not drawn) [SB203580] | – | reduced | –
